Activity calls are given as the source filed them. The rule behind the calls is not given here.

For assay [1], the species on record is Rattus norvegicus. Description: Inhibitory activity against 48/80 induced release of Histamine from isolated rat peritoneal mast cells at a dose of 10e-3 mol. The assay is classed as functional. In outline:
(§1)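 Rat peritoneal cells (~10% mast cells) collected by lavage with Tris-HCl-buffered (10 mmol, pH 7.4) salt solution. The reaction was stopped on ice. Histamine was measured by o-phthalaldehyde fluorometry in duplicate, expressed as % of total minus spontaneous release, with % inhibition taken versus 48/80 alone.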

For assay [2], the species on record is Rattus norvegicus. Description: Inhibitory activity against 48/80 induced release of Histamine from isolated rat peritoneal mast cells at a dose of 5*10e-4 mol. The assay is classed as functional. In short, it runs like this: as §1
The species entered for assay [3] is Rattus norvegicus. Description: Inhibitory activity against 48/80 induced release of Histamine from isolated rat peritoneal mast cells at a dose of 2*10e-4 mol. The assay is classed as functional. In outline:
as §1

The species entered for assay [4] is Rattus norvegicus. Description: (§2) Inhibitory activity on the compound 48/80 induced release of Histamine from isolated rat peritoneal mast cells at a dose of 5*10e-4 mol. The assay is classed as functional. In short, it runs like this:
as §1

Assay [5] is filed under the species Rattus norvegicus. Description: Inhibitory activity on the compound 48/80 induced release of Histamine from isolated rat peritoneal mast cells at a dose of 10e-3 mol. The assay is classed as functional. In outline:
as §1

For assay [6], the species on record is Rattus norvegicus. Description: Inhibitory activity on the compound 48/80 induced release of Histamine from isolated rat peritoneal mast cells at a dose of 2*10e-4 mol. The assay is classed as functional. In outline:
as §1

Assay [7] is filed under the species Rattus norvegicus. Description: Inhibitory activity (10e-3 mol/L) against 48/80 induced rat mast cell degranulation at a dose of 0.25ug/mL, incubated for 15 min at 37 degree C. The assay is classed as functional. In outline: (§3)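 Harvested rat peritoneal mast cells were preincubated 15 min at 37 °C with test compound suspended in 0.5% CMC (final 10^-3 mol/L). Degranulation was scored by inverted phase-contrast microscopy, counting >100 mast cells. % inhibition = 100[1 − (X − Z)/(Y − Z)], where Z corrects for degranulation in control medium.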

The species entered for assay [8] is Rattus norvegicus. Kind of assay: Inhibitory activity against 48/80 induced release of Histamine from isolated rat peritoneal mast cells at a dose of 5*10e-4 mol; Inactive. The assay is classed as functional, cell-based.
For assay [9], the species on record is Rattus norvegicus. Description: Inhibitory activity against 48/80 induced release of Histamine from isolated rat peritoneal mast cells at a dose of 10e-3 mol; Inactive. The assay is classed as functional, cell-based. In short, it runs like this:
as §1

The species entered for assay [10] is Rattus norvegicus. Kind of assay: Inhibitory activity on compound (in 0.5% CMC solution) 48/80 induced rat mast cell degranulation at a dose of 0.25micorg/mL, incubated for 15 min at 37 degree C. The assay is classed as functional. In outline:
as §3

For assay [11], the species on record is Rattus norvegicus. Kind of assay: Inhibitory activity on the compound (in 0.5% CMC solution) 48/80 induced release of Histamine rat mast cell degranulation at a dose of 0.25micorg/mL, incubated for 15 min at 37 degree C. The assay is classed as functional. In outline: as §3
For assay [12], the species on record is Rattus norvegicus. The assay is described as §2. The assay is classed as functional. In outline: as §1
This is another data set of the same source.

The species entered for assay [13] is Rattus norvegicus. Kind of assay: Inhibitory activity of histamine release at 2*10e-3 mol. The assay is classed as functional.

Consider `CCOC(=O)C1c2ccccc2C(=O)OC12CCN(Cc1ccccc1)CC2.Cl` (centres undefined), for which the Inhibition in the assay filed under Rattus norvegicus [1] is reported as 84%; in the assay filed under Rattus norvegicus [2], 12%.

For `Cl.c1ccc(CCN2CCC3(CC2)COCc2ccccc23)cc1`, the Inhibition in the assay filed under Rattus norvegicus [1] was determined as 100%; in the assay filed under Rattus norvegicus [3] it was 28%; in the assay listed under Rattus norvegicus [2], 96%.

For `CCCCCCCN1CCC2(CC1)Cc1ccccc1C(=O)O2.Cl`, the Inhibition turned out to be 100% in the assay filed under Rattus norvegicus [4], 100% in the assay listed under Rattus norvegicus [5] and 64% in the assay filed under Rattus norvegicus [6].

Consider `Cl.O=C1OC2(CCN(c3ccccc3)CC2)Cc2ccccc21`, for which, in the assay filed under Rattus norvegicus [7], the Inhibition is 29.1%.

With `O=C1OC2(CCNCC2)Cc2ccccc21`, in the assay filed under Rattus norvegicus [8], the inhibition result is “inactive”.

Take `O=C([O-])c1cc(=O)c2c(OCC(O)COc3cccc4oc(C(=O)[O-])cc(=O)c34)cccc2o1.[Na+].[Na+]` [CROMOLYN SODIUM]: the values for the Inhibition in the assay listed under Rattus norvegicus [1], in the assay listed under Rattus norvegicus [3] and in the assay listed under Rattus norvegicus [2] were 80%, 31% and 58%, respectively.

Consider `CN1CCC(CO)(c2ccccc2)CC1`, for which the inhibition result in the assay filed under Rattus norvegicus [9] was “inactive”.

Turning to `CCCCCN1CCC2(CC1)Cc1ccccc1C(=O)O2.Cl`, the Inhibition in the assay filed under Rattus norvegicus [1] was 79%; in the assay filed under Rattus norvegicus [3], 23%; in the assay listed under Rattus norvegicus [2], 35%.

On to `Cl.O=C1OC2(CCN(CCCc3ccccc3)CC2)Cc2ccccc21`, for which the Inhibition in the assay filed under Rattus norvegicus [1] is given as 85%; in the assay listed under Rattus norvegicus [3], 5%; in the assay listed under Rattus norvegicus [2] it was 18%.

Take `O=C1OC2(CCC(Cc3ccccc3)CC2)Cc2ccccc21` (centres undefined): the Inhibition in the assay listed under Rattus norvegicus [10] is 52%.

As for `OCC1(c2ccccc2)CCN(CCc2ccccc2)CC1`, in the assay filed under Rattus norvegicus [1], the Inhibition stood at 49%.

`C=CCN1CCC2(CC1)OC(=O)c1ccccc1C2C(=O)OCC` (centres undefined): the inhibition result in the assay listed under Rattus norvegicus [8] was “inactive”.

Regarding `CCOC(=O)C1c2ccccc2C(=O)OC12CCN(C)CC2` (centres undefined), the inhibition result in the assay listed under Rattus norvegicus [8] is “inactive”.

For `Cl.O=C1OC2(CCN(Cc3ccccc3)CC2)Cc2ccccc21`, the Inhibition in the assay listed under Rattus norvegicus [11] is reported as 94.5%; in the assay filed under Rattus norvegicus [1], 76%; in the assay listed under Rattus norvegicus [3], 20%; in the assay listed under Rattus norvegicus [2] it was 40%.

Take `CC(C)CN1CCC2(CC1)Cc1ccccc1C(=O)O2`: the inhibition result in the assay filed under Rattus norvegicus [8] is “inactive”.

Consider `CCCCCCCCCCN1CCC2(CC1)Cc1ccccc1C(=O)O2`, for which, in the assay filed under Rattus norvegicus [12], the inhibition result was “inactive”.

Turning to `CN1CCC2(CC1)COC(=O)c1ccccc12`, in the assay listed under Rattus norvegicus [8], the inhibition entry was “inactive”.

As for `CCCCCCN1CCC2(CC1)Cc1ccccc1C(=O)O2.Cl`, the Inhibition in the assay listed under Rattus norvegicus [3] turned out to be 32%; in the assay listed under Rattus norvegicus [2], 67%.

For the compound `C=CCN1CCC2(CC1)Cc1ccccc1C(=O)O2`, in the assay filed under Rattus norvegicus [8], the inhibition result was “inactive”.

On to `Cl.O=C1OC2(CCN(CC3CCCCC3)CC2)Cc2ccccc21`, for which the figures for the Inhibition in the assay filed under Rattus norvegicus [1] and in the assay filed under Rattus norvegicus [2] were 83% and 47%, respectively.

With `O=C1OC2(CCN(C3CCCCC3)CC2)Cc2ccccc21`, in the assay filed under Rattus norvegicus [8], the inhibition result was “inactive”.

For `Cl.O=C1OCC2(CCN(Cc3ccccc3)CC2)c2ccccc21`, the Inhibition in the assay filed under Rattus norvegicus [4] turned out to be 31%; in the assay listed under Rattus norvegicus [3], 5%.

Regarding `CCCN1CCC2(CC1)Cc1ccccc1C(=O)O2`, in the assay listed under Rattus norvegicus [8], the inhibition result was “inactive”.

For `O=C1OCC2(CCN(CCc3ccccc3)CC2)c2ccccc21`, the Inhibition is 100% in the assay filed under Rattus norvegicus [1], 15% in the assay filed under Rattus norvegicus [3] and 94% in the assay listed under Rattus norvegicus [2].

Regarding `C[N+]1(Cc2ccccc2)CCC2(CC1)Cc1ccccc1C(=O)O2.[I-]` (centres undefined), the Inhibition in the assay listed under Rattus norvegicus [13] came to 28%.

Take `CN(CCC1(C)COCc2ccccc21)Cc1ccccc1` (centres undefined): in the assay filed under Rattus norvegicus [11], the Inhibition was -8%.

For the compound `CCCCN1CCC2(CC1)Cc1ccccc1C(=O)O2.Cl`, the Inhibition in the assay filed under Rattus norvegicus [1] stood at 85%; in the assay filed under Rattus norvegicus [3], 18%; in the assay filed under Rattus norvegicus [2], 43%.

Consider `Cl.O=C1OC2(CCN(CCc3ccccc3)CC2)Cc2ccccc21`, for which the Inhibition in the assay filed under Rattus norvegicus [1] turned out to be 86%; in the assay filed under Rattus norvegicus [2], 6%.

For the compound `CN1CCC2(CC1)COCc1ccccc12`, the inhibition entry in the assay listed under Rattus norvegicus [8] was “inactive”.

`OCC1(c2ccccc2)CCN(Cc2ccccc2)CC1`: the inhibition entry in the assay filed under Rattus norvegicus [9] is “inactive”.

`CN1CCC2(CC1)Cc1ccccc1C(=O)O2`: the inhibition result in the assay filed under Rattus norvegicus [8] was “inactive”.

For `CCCCCCCCN1CCC2(CC1)Cc1ccccc1C(=O)O2`, the inhibition result in the assay listed under Rattus norvegicus [12] was “inactive”.

The values are drawn from ChEMBL document CHEMBL1121901, “Synthesis and structure-activity relationship of spiro[isochromanpiperidine] analogues for inhibition of histamine release” (1981).
